Legend:
[1] = test system: Homo sapiens; test: Renal toxicity in patient with cutaneous leishmaniasis assessed as mild elevation of creatinine at […], po three times a day for 28 days; assay type: organism-based; set-up: route oral; settings: in vivo, 672 h
[2] = test system: Homo sapiens; test: Toxicity in patient with cutaneous leishmaniasis assessed as mild to moderate fatigue at […], po three times a day for 28 days; assay type: organism-based; set-up: route oral; settings: in vivo, 672 h
[3] = test system: Homo sapiens; test: Hepatotoxicity in patient with cutaneous leishmaniasis assessed as mild elevation of aspartate aminotransferase at […], po three times a day for 28 days; assay type: toxicity, organism-based; set-up: route oral; settings: in vivo, 672 h
[4] = Terminal half life in patient with cutaneous leishmaniasis at 2.5 mg/kg, po once a day measured after 6 to 8 days by LC-MS/MS assay; assay type: ADME, organism-based; set-up: dose 2.5 mg/kg, route oral; settings: human, in vivo
[5] = species: Homo sapiens; test: Plasma concentration in patient with cutaneous leishmaniasis measured after 178 to 202 days by LC-MS/MS assay; settings: in vivo
[6] = Terminal half life in patient with leishmaniasis at […], po three times a day for 28 days by LC-MS/MS assay; assay type: ADME, organism-based; set-up: route oral; settings: human, in vivo
How it was run: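 Population pharmacokinetic fit in NONMEM of 382 plasma concentrations (LC-MS/MS, LLOQ 4 ng/ml) from 31 patients on 150 mg/day for 28 days, sampled up to day 202. Nested models were compared by objective function with the log likelihood ratio test and checked with observed-versus-predicted and conditional weighted residual plots; a two-compartment model was used for the terminal half-life.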

[7] = test system: Homo sapiens; test: Toxicity in patient with cutaneous leishmaniasis assessed as mild to moderate gastrointestinal side-effect at […], po three times a day for 28 days; assay type: organism-based; set-up: route oral; settings: in vivo, 672 h
[8] = test system: Homo sapiens; test: Plasma concentration in patient with cutaneous leishmaniasis at […], po three times a day measured after 22 to 28 days by LC-MS/MS assay; assay type: ADME, organism-based; set-up: route oral; settings: in vivo
How it was run: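 31 cutaneous leishmaniasis patients given miltefosine 150 mg/day for 28 days. Venous EDTA blood was spun at about 23,100 × g, 4°C, 15 min, and plasma stored at ≤−20°C. Analysis was solid-phase extraction of 250 μl plasma, then isocratic C18 LC-MS/MS; range 4–2,000 ng/ml, higher samples diluted in blank plasma. Sampling windows: days 178–202, days 22–28.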

[9] = Cmax in serum of patient with cutaneous leishmaniasis at 2.5 mg/kg, po once a day for 23 days by LC-MS/MS assay; assay type: ADME, organism-based; set-up: dose 2.5 mg/kg, route oral; settings: human
[10] = test system: Homo sapiens; test: Hepatotoxicity in patient with cutaneous leishmaniasis assessed as mild elevation of alanine aminotransferase at […], po three times a day for 28 days; assay type: toxicity, organism-based; set-up: route oral; settings: in vivo, 672 h

half-life [4]: 6.25 days
Activity [5]: 17.5 ng/mL
half-life [6]: 30.9 days
Activity [8]: 30800 ng/mL
Cmax [9]: 70 µg/mL
Compound: CCCCCCCCCCCCCCCCOP(=O)([O-])OCC[N+](C)(C)C [MILTEFOSINE]
Activity [1]: Toxic
Activity [2]: Toxic
Activity [3]: Toxic
Activity [7]: Toxic
Activity [10]: Toxic
